Data reported in ChEMBL document CHEMBL1765008, “Fused heterocyclic amido compounds as anti-hepatitis C virus agents” (Bioorg Med Chem, 2011).

test system: Hepatitis C virus; assay: Antiviral activity against Hepatitis C virus assessed as inhibition of viral replication after 24 hrs by cell based luciferase reporter gene assay; format: functional, organism-based; details: Hepacivirus hominis, 72 h, in the assay text read “after 3 days” for “after 24 hrs”
In short: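 Subgenomic HCV RNA replicon cells carrying luciferase (LucNeo#2), maintained in DMEM with 10% FBS, antibiotics and 1 mg/ml geneticin. Seeded at 50,000 cells/ml without geneticin and incubated 24 h. Medium then replaced with medium containing serial compound dilutions for 3 days. Cells washed with PBS and lysed for 10 min; luciferase activity in the lysate read by luminometer.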

EC50 | SMILES
5 µM | CCCCn1c(=O)c2cccc(OC)c2c2cc(C(O)(C(F)(F)F)C(F)(F)F)ccc21
2.3 µM | CCCCn1c(=O)c2cc3c(cc2c2cc(C(O)(C(F)(F)F)C(F)(F)F)ccc21)OCO3
0.29 µM | CCCCn1c(=O)c2ccccc2c2cc(C(O)(C(F)(F)F)C(F)(F)F)c3c(c21)OCO3
2.1 µM | CCCCn1c(=O)c2ccccc2c2cc(C(O)(C(F)(F)F)C(F)(F)F)cc(C)c21
3.4 µM | CCCCn1c(=O)c2ccccc2c2cc(C(O)(C(F)(F)F)C(F)(F)F)c(OC)cc21
12 µM | CCCCn1c(=O)c2cc(OC)ccc2c2c(OC)c(C(O)(C(F)(F)F)C(F)(F)F)c3c(c21)OCO3
1.8 µM | CCCCn1c(=O)c2cc(OC)ccc2c2cc(C(O)(C(F)(F)F)C(F)(F)F)c(OC)c(OC)c21
6.1 µM | CCCCn1c(=O)c2cc(OC)ccc2c2c(OC)c(C(O)(C(F)(F)F)C(F)(F)F)cc(OC)c21
5.6 µM | CCCCn1c(=O)c2ccccc2c2cc(C(O)(C(F)(F)F)C(F)(F)F)c(C)cc21
0.18 µM | CCCCn1c(=O)c2cc(OC)ccc2c2cc(C(O)(C(F)(F)F)C(F)(F)F)c(OC)cc21
3.2 µM | CCCCn1c(=O)c2ccccc2c2cc(C(O)(C(F)(F)F)C(F)(F)F)ccc21
5.7 µM | CCCCn1c(=O)c2ccccc2c2c(OC)c(C(O)(C(F)(F)F)C(F)(F)F)cc(OC)c21
1.1 µM | CCCCn1c(=O)c2ccccc2c2cc(C(O)(C(F)(F)F)C(F)(F)F)cc(OC)c21
2.6 µM | CCCCn1c(=O)c2ccccc2c2cc(C(O)(C(F)(F)F)C(F)(F)F)c(OC)c(OC)c21
16.6 µM | CCCCn1c(=O)c2ccc(OC)cc2c2cc(C(O)(C(F)(F)F)C(F)(F)F)ccc21
9.8 µM | CCCCn1c(=O)c2ccccc2c2c(OC)c(C(O)(C(F)(F)F)C(F)(F)F)c3c(c21)OCO3
8.8 µM | O=c1c2ccccc2c2cc(C(O)(C(F)(F)F)C(F)(F)F)ccc2n1Cc1ccc2ccccc2c1
5.4 µM | COCCn1c(=O)c2ccccc2c2cc(C(O)(C(F)(F)F)C(F)(F)F)ccc21
0.51 µM | CCCCn1c(=O)c2cc(OC)ccc2c2cc(C(O)(C(F)(F)F)C(F)(F)F)cc(OC)c21
9.96 µM | CCCCn1c(=O)c2c(OC)cccc2c2cc(C(O)(C(F)(F)F)C(F)(F)F)ccc21
1.73 µM | CCCCn1c(=O)c2cc3c(cc2c2cc(C(O)(C(F)(F)F)C(F)(F)F)c4c(c21)OCO4)OCO3
0.98 µM | CCCCn1c(=O)c2cc(OC)ccc2c2cc(C(O)(C(F)(F)F)C(F)(F)F)ccc21
7.2 µM | CCCCn1c(=O)c2ccccc2c2c(OC)c(C(O)(C(F)(F)F)C(F)(F)F)ccc21
5.3 µM | CCCCn1c(=O)c2ccccc2c2cc(C(O)(C(F)(F)F)C(F)(F)F)c(F)cc21
0.05 µM | CCCCn1c(=O)c2cc(OC)ccc2c2cc(C(O)(C(F)(F)F)C(F)(F)F)c3c(c21)OCO3
2.4 µM | CCCCn1c(=O)c2ccccc2c2cc(C(O)(C(F)(F)F)C(F)(F)F)cc(F)c21

test system: Bovine viral diarrhea virus 1; assay: Antiviral activity against Bovine viral diarrhea virus assessed as inhibition of viral replication after 24 hrs by cell based luciferase reporter gene assay; format: functional, organism-based; details: Bovine viral diarrhea virus isolates and strains

EC50 | SMILES
0.0035 µM | Cc1ncc2c3ccccc3n(C)c2c1C
